The values below come from ChEMBL document CHEMBL4219118, “Cathepsin B inhibitors: Further exploration of the nitroxoline core” (Bioorg Med Chem Lett, 2018).

Data set [1] has as its target T1, Cathepsin B (Homo sapiens, UniProt P07858). Kind of data set: Competitive inhibition of recombinant human cathepsin B endopeptidase activity assessed as inhibitory constant for enzyme-inhibitor complex using Z-Arg-Arg-AMC as substrate in presence of pH 4.5 acetate buffer by fluorescence assay. Conditions: read-out: Ki. The procedure, abridged: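 Recombinant cathepsin B endopeptidase activity assayed with the small substrate Z-Arg-Arg-AMC at pH 4.5. Acidic conditions chosen to shift the enzyme toward the closed (exopeptidase) conformation. Ki reported.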

Data set [2] has as its target T1, Cathepsin B. The experiment in a line: Uncompetitive inhibition of recombinant human cathepsin B exopeptidase activity assessed as inhibitory constant for enzyme-substrate-inhibitor complex using Abz-Gly-Ile-Val-Arg-Ala-Lys(Dnp)-OH as substrate in presence of pH 5 acetate buffer by fluorescence assay.
The target in data set [3] is T1, Cathepsin B. The experiment in a line: Inhibition of recombinant human cathepsin B endopeptidase activity assessed as inhibitory constant for enzyme-inhibitor complex using Z-Arg-Arg-AMC as substrate in presence of pH 6 phosphate buffer by fluorescence assay.
The target in another data set is T2, Pro-cathepsin H (Homo sapiens, UniProt P09668).
T2 sequence (P09668 whole entry): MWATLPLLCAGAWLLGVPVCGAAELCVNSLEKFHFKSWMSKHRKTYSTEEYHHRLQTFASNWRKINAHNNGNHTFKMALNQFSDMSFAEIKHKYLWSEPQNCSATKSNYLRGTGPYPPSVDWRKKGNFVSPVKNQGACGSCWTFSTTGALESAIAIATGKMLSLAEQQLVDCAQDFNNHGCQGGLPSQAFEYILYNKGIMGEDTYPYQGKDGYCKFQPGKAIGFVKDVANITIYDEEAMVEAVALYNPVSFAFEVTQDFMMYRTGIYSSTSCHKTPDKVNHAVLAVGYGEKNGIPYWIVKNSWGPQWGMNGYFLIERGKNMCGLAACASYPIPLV
Kind of data set: Competitive inhibition of human liver cathepsin H assessed as inhibitory constant for enzyme-inhibitor complex using R-AMC as substrate in presence of pH 6 phosphate buffer by fluorescence assay.

Data set [4] addresses T1, Cathepsin B. The experiment in a line: Inhibition of cathepsin B in human MCF-10A neoT cells assessed as proteolysis of extracellular membrane by measuring decrease in extracellular degradation of DQ-collagen 4 at 1.25 uM incubated for 6 hrs measured for 2 hrs by fluorescence based spectrofluorimetric assay relative to control. The data set is classed as cell-based. The gist of the method: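 MCF-10A neoT cells (5 × 10⁴) incubated with DQ-collagen IV in the presence of compound or DMSO. Extracellular degradation product read by spectrofluorimetry. Mean of n = 3, six replicates per experiment.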

Data set [5] relates to U-87 MG. The experiment in a line: Growth inhibition of human U87MG tumor spheroids at 1.25 uM measured up to 3 days by light microscopy. The data set is classed as functional, cell-based. Particulars: U-87MG ATCC. The gist of the method: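 U-87 MG multicellular spheroids formed by hanging drop and implanted in Matrigel with compound. Spheroid dimensions measured for up to three days and volume calculated. Means of n = 2.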

Data set [6] concerns MCF-10A-neoT. Kind of data set: Cytotoxicity against human MCF10AneoT cells assessed as decrease in cell viability after 72 hrs by MTS assay. The data set is classed as cell-based. Background: Tetrazolium dyes change colour on reduction, which living cells bring about.
For data set [7], the target named is T1, Cathepsin B. The experiment in a line: Inhibition of cathepsin B in human MCF-10A neoT cells assessed as proteolysis of extracellular membrane by measuring decrease in intracellular degradation of DQ-collagen 4 at 12.5 uM incubated for 2 hrs followed by DQ-collagen addition measured for 2 hrs by propidium iodide staining based flow cytometry relative to control. Format: cell-based. The gist of the method:
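MCF-10A neoT cells (6 × 10⁴) treated with compound or DMSO. Intracellular DQ-collagen IV degradation measured by flow cytometry, with unlabeled cells as background. Reduction expressed versus DMSO. Mean of n = 3, run in duplicate.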

In data set [8] the target is T1, Cathepsin B. The experiment in a line: Uncompetitive inhibition of recombinant human cathepsin B endopeptidase activity assessed as inhibitory constant for enzyme-substrate-inhibitor complex using Z-Arg-Arg-AMC as substrate in presence of pH 6 phosphate buffer by fluorescence assay.
Another data set addresses Procathepsin L (Homo sapiens, UniProt P07711). Kind of data set: Competitive inhibition of recombinant human cathepsin L expressed in Escherichia coli assessed as inhibitory constant for enzyme-inhibitor complex using Z-FR-AMC as substrate in presence of pH 6 phosphate buffer by fluorescence assay.
Data set [9] deals with U-87 MG. Kind of data set: Cytotoxicity against human U87MG cells assessed as decrease in cell viability after 72 hrs by MTS assay. Format: cell-based. Particulars: u-87mg atcc.
Data set [10] has as its system MCF-10A-neoT. Kind of data set: Antiinvasive activity against human MCF10AneoT cells at 1.25 uM incubated for 1 hr measured every 15 mins for 72 hrs by real time xCELLigence assay relative to control. Format: functional. The procedure, abridged: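 MCF-10A neoT cells (3 × 10⁴) seeded on Matrigel-coated (1 mg/mL) upper compartments of CIM-plates. Compound or DMSO (0.05%) added to growth medium in both upper and lower compartments. Invasion followed by impedance (cell index) for 72 h. Slopes (1/h) between 4 and 14 h converted to percentage invasion versus DMSO. Means of n = 2, each run in triplicate.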

The target in data set [11] is T1, Cathepsin B. Kind of data set: Non-competitive inhibition of recombinant human cathepsin B endopeptidase activity assessed as inhibitory constant for enzyme-substrate-inhibitor complex using Z-Arg-Arg-AMC as substrate in presence of pH 6 phosphate buffer by fluorescence assay.
For data set [12], the target named is T1, Cathepsin B. Kind of data set: Competitive inhibition of recombinant human cathepsin B exopeptidase activity assessed as inhibitory constant for enzyme-inhibitor complex using Abz-Gly-Ile-Val-Arg-Ala-Lys(Dnp)-OH as substrate in presence of pH 5 acetate buffer by fluorescence assay.
Data set [13] has as its target T1, Cathepsin B. Kind of data set: Non-competitive inhibition of recombinant human cathepsin B endopeptidase activity assessed as inhibitory constant for enzyme-inhibitor complex using Z-Arg-Arg-AMC as substrate in presence of pH 6 phosphate buffer by fluorescence assay.
The target in data set [14] is T1, Cathepsin B. Kind of data set: Inhibition of recombinant human cathepsin B exopeptidase activity assessed as residual activity at 50 uM using Abz-Gly-Ile-Val-Arg-Ala-Lys(Dnp)-OH as substrate in presence of pH 5 acetate buffer by fluorescence assay relative to control.
The target of data set [15] is T1, Cathepsin B. Kind of data set: Inhibition of recombinant human cathepsin B endopeptidase activity assessed as residual activity at 50 uM using Z-Arg-Arg-AMC as substrate in presence of pH 6 phosphate buffer by fluorescence assay relative to control.
For data set [16], the target named is T1, Cathepsin B. The experiment in a line: Competitive inhibition of recombinant human cathepsin B endopeptidase activity assessed as inhibitory constant for enzyme-inhibitor complex using Z-Arg-Arg-AMC as substrate in presence of pH 6 phosphate buffer by fluorescence assay.
Data set [17] has as its target T1, Cathepsin B. The experiment in a line: Non-competitive inhibition of recombinant human cathepsin B exopeptidase activity assessed as inhibitory constant for enzyme-inhibitor complex using Abz-Gly-Ile-Val-Arg-Ala-Lys(Dnp)-OH as substrate in presence of pH 5 acetate buffer by fluorescence assay.
For data set [18], the target named is T1, Cathepsin B. The experiment in a line: Non-competitive inhibition of recombinant human cathepsin B exopeptidase activity assessed as inhibitory constant for enzyme-substrate-inhibitor complex using Abz-Gly-Ile-Val-Arg-Ala-Lys(Dnp)-OH as substrate in presence of pH 5 acetate buffer by fluorescence assay.

Calls of active or inactive are those of the source. The rule behind the calls is not given here.

One may read the Ki as the dissociation constant of the complex between target and ligand, obtained from inhibition or displacement. For orientation: inhibition means the change of the read-out against control, counted positive when it falls.

Sequence of Procathepsin L (P07711 whole entry): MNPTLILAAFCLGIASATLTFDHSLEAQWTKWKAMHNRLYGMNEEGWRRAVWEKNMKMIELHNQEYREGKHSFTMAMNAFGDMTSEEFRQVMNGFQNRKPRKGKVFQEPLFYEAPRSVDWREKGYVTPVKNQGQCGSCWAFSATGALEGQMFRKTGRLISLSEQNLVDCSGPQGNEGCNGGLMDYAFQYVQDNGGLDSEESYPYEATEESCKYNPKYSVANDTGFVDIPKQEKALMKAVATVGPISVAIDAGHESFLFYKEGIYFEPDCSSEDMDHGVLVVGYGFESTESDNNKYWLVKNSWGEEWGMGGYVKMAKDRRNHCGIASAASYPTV

With `O=C(NCC1CCN(c2nc3ccccc3o2)CC1)c1cc([N+](=O)[O-])c2cccnc2c1O`, the Ki turned out to be 237 µM on Cathepsin B [1]; 13 µM at Cathepsin B [2]; 8.2 µM on Cathepsin B [3]; 108 µM on Pro-cathepsin H; 8 µM on Cathepsin B [8]; 5 µM at Procathepsin L. For the same compound, the values for the inhibition on Cathepsin B [4] and at Cathepsin B [7] were 45% and 35%, respectively. For the same compound, the “growth inhibition (GI)” value in the data set on U-87 MG [5] was “Active”. Moreover, the Activity result in the data set with MCF-10A-neoT [6] is reported as “Non-Toxic”; with U-87 MG [9], “Non-Toxic”; in the data set on MCF-10A-neoT [10], 50%.

On to `N#CC1(NC(=O)c2cc([N+](=O)[O-])ccc2O)CC1`, for which the Ki at Cathepsin B [11] is 128 µM; at Cathepsin B [12], 247 µM; on Cathepsin B [13] it was 247 µM.

With `O=[N+]([O-])c1ccc(O)c2ncccc12`, the Activity on Cathepsin B [14] turned out to be 24.7%; at Cathepsin B [15] it was 21.9%.

Turning to `N#CCNC(=O)c1ccc([N+](=O)[O-])c2cccnc12`, the Ki at Cathepsin B [1] was found to be 294 µM; at Cathepsin B [16] it was 240 µM; at Cathepsin B [17] it was 190 µM; on Cathepsin B [18], 190 µM.
